Holding throughout (format): functional
Assay [1] deals with Mycobacterium kansasii. Description: In vitro inhibition of Mycobacterium Kansasi (My 235/80) growth after 21 days culture. Particulars: 504 h.
Assay [2] relates to Mycobacterium tuberculosis. Description: In vitro minimum inhibitory concentration the compound for anti-mycobacterial activity was determined against Mycobacterium tuberculosis (My 331/88) by micromethod after 21 days of incubation. Particulars: 504 h. The method in brief: (§1)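 Micromethod broth MIC. Compounds tested at 500, 250, 125, 32, 16, 8, 4 and 2, plus one intermediate level between 125 and 32. Plates incubated at 37 C and read at 7, 14 and 21 days. MIC is the lowest concentration at which growth of the mycobacteria was inhibited. MIC could not be set where solubility in the test medium was limited.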

The subject of assay [3] is Mycobacterium kansasii. Description: In vitro inhibition of Mycobacterium Kansasi (My 6 509/96) growth after 14 days culture. The following applies: 336 h.
Another assay has as its system HeLa. Description: The compound was tested for cytotoxicity against HeLa cells. Particulars: Homo sapiens.
The test system of assay [4] is Mycobacterium kansasii. Nature of the assay: In vitro inhibition of Mycobacterium Kansasi (My 235/80) growth after 7 days culture. Particulars: 168 h.
Assay [5] concerns Mycobacterium kansasii. Nature of the assay: In vitro minimum inhibitory concentration of the compound for anti-mycobacterial activity was determined against Mycobacterium kansasii (My 6 509/96) by micromethod after 7 days of incubation. The following applies: 168 h.
Assay [6] relates to Mycobacterium avium. Nature of the assay: In vitro inhibition of Mycobacterium Avium (My 330/88) growth after 21 days culture. The following applies: 504 h. The method in brief: as §1
Assay [7] in a line: Ratio of cytotoxicity to minimum inhibitory concentration of Mycobacterium tuberculosis My 331/88 was evaluated.
Assay [8] has as its system Mycobacterium kansasii. Nature of the assay: In vitro inhibition of Mycobacterium Kansasi (My 6 509/96) growth after 21 days culture. Particulars: 504 h.
Assay [9] deals with Mycobacterium kansasii. Description: In vitro inhibition of Mycobacterium Kansasi (My 235/80) growth after 14 days culture. Particulars: 336 h.
The subject of assay [10] is Mycobacterium avium. Description: In vitro inhibition of Mycobacterium Avium growth after 14 days culture. The following applies: 336 h. The method in brief: as §1
Assay [11] has as its system Mycobacterium avium. Description: In vitro minimum inhibitory concentration the compound for anti-mycobacterial activity was determined against Mycobacterium avium (My 330/88) by micromethod after 21 days of incubation. The following applies: 504 h. The method in brief:
as §1

The test system of assay [12] is Mycobacterium kansasii. Description: In vitro minimum inhibitory concentration the compound for anti-mycobacterial activity was determined against Mycobacterium kansasii (My 6 509/96) by micromethod after 21 days of incubation. The following applies: 504 h.
In assay [13] the test system is Mycobacterium kansasii. Nature of the assay: In vitro minimum inhibitory concentration the compound for anti-mycobacterial activity was determined against Mycobacterium kansasii (My 235/80) by micromethod after 21 days of incubation. Particulars: 504 h.
The test system of assay [14] is Mycobacterium tuberculosis. Nature of the assay: In vitro inhibition of Mycobacterium Tuberculosis (My 331/88) growth after 14 days culture. Particulars: 336 h. The method in brief:
as §1

Assay [15] has as its system Mycobacterium kansasii. Nature of the assay: In vitro minimum inhibitory concentration the compound for anti-mycobacterial activity was determined against Mycobacterium kansasii (My 6 509/96) by micromethod after 7 days of incubation. Particulars: 168 h.
For assay [16], the system named is Mycobacterium avium. Nature of the assay: In vitro minimum inhibitory concentration the compound for anti-mycobacterial activity was determined against Mycobacterium avium (My 330/88) by micromethod after 14 days of incubation. The following applies: 336 h. The method in brief: as §1
Assay [17] relates to Mycobacterium kansasii. Description: In vitro minimum inhibitory concentration the compound for anti-mycobacterial activity was determined against Mycobacterium kansasii (My 235/80) by micromethod after 14 days of incubation. Particulars: 336 h.
For assay [18], the system named is Mycobacterium kansasii. Description: In vitro minimum inhibitory concentration the compound for anti-mycobacterial activity was determined against Mycobacterium kansasii (My 6 509/96) by micromethod after 14 days of incubation. The following applies: 336 h.
Assay [19] has as its system Mycobacterium tuberculosis. Nature of the assay: In vitro inhibition of Mycobacterium Tuberculosis (My 331/88) growth after 21 days culture. Particulars: 504 h. The method in brief:
as §1

As a reminder, the MIC is the lowest concentration that inhibits growth of the organism. Higher therefore signals a need for much substance. One may read the CC50 as the concentration at which the toxic effect on the cells reaches its halfway point. A high value points to lower toxicity to the cells.

Converted amounts (≈) assume the structure as drawn.

For the compound `NC(=S)c1cccc(CSc2nc3ccccc3s2)c1`, the MIC with Mycobacterium kansasii [1] is 16 µM (≈ 5.06 µg/mL); in [2] it was 16 µM (≈ 5.06 µg/mL); against Mycobacterium kansasii [3], 16 µM (≈ 5.06 µg/mL); against Mycobacterium kansasii [4] it was 8 µM (≈ 2.53 µg/mL); against Mycobacterium kansasii [5], 8 µM (≈ 2.53 µg/mL); with Mycobacterium avium [6], 62 µM (≈ 19.6 µg/mL). Besides, the MIC with Mycobacterium kansasii [8] worked out at 16 µM (≈ 5.06 µg/mL); with Mycobacterium kansasii [9] it was 16 µM (≈ 5.06 µg/mL); in the assay on Mycobacterium avium [10], 32 µM (≈ 10.1 µg/mL). Further, the CC50 with HeLa worked out at 36.7 µM. Further, the Safety index in [7] is 4.6.

In the case of `NC(=S)c1cccc(CSc2nc3ccccc3o2)c1`, the MIC against Mycobacterium avium [11] was 62 µM (≈ 18.6 µg/mL); with Mycobacterium kansasii [12], 32 µM (≈ 9.61 µg/mL); in the assay with Mycobacterium kansasii [13] it was 32 µM (≈ 9.61 µg/mL); in the assay with Mycobacterium kansasii [4], 8 µM (≈ 2.4 µg/mL); in assay [14], 8 µM (≈ 2.4 µg/mL); against Mycobacterium kansasii [15], 8 µM (≈ 2.4 µg/mL). Further, the MIC was found to be 62 µM (≈ 18.6 µg/mL) with Mycobacterium avium [16], 32 µM (≈ 9.61 µg/mL) against Mycobacterium kansasii [17], 32 µM (≈ 9.61 µg/mL) against Mycobacterium kansasii [18] and 16 µM (≈ 4.81 µg/mL) in [19]. In the assay on HeLa, this compound registered a CC50 of 71.9 µM. Besides, in assay [7], the Safety index turned out to be 9.

Regarding `c1ccc(CSc2nc3ccccc3s2)cc1`, the MIC was 62 µM (≈ 16 µg/mL) in the assay with Mycobacterium avium [11]; 250 µM (≈ 64.3 µg/mL) in the assay with Mycobacterium kansasii [12]; greater than 500 µM against Mycobacterium kansasii [13]; 62 µM (≈ 16 µg/mL) in the assay on Mycobacterium kansasii [4]; 250 µM (≈ 64.3 µg/mL) in [14]; 62 µM (≈ 16 µg/mL) in the assay on Mycobacterium kansasii [15]. Besides, the MIC is 32 µM (≈ 8.24 µg/mL) against Mycobacterium avium [16], 500 µM (≈ 129 µg/mL) against Mycobacterium kansasii [17], 125 µM (≈ 32.2 µg/mL) against Mycobacterium kansasii [18] and 500 µM (≈ 129 µg/mL) in assay [19].

On to `Sc1nc2ccccc2s1` [2-MERCAPTOBENZOTHIAZOLE], for which the MIC is greater than 62 µM in the assay on Mycobacterium avium [11]; greater than 62 µM with Mycobacterium kansasii [12]; greater than 125 µM in the assay on Mycobacterium kansasii [13]; 62 µM (≈ 10.4 µg/mL) in the assay on Mycobacterium kansasii [4]; 62 µM (≈ 10.4 µg/mL) in assay [14]; 62 µM (≈ 10.4 µg/mL) in the assay with Mycobacterium kansasii [15]. Also, the MIC is greater than 62 µM with Mycobacterium avium [16], 125 µM (≈ 20.9 µg/mL) against Mycobacterium kansasii [17], greater than 62 µM against Mycobacterium kansasii [18] and 62 µM (≈ 10.4 µg/mL) in [19].

Source of the values: ChEMBL document CHEMBL1134964, “Heterocyclic benzazole derivatives with antimycobacterial in vitro activity” (2002).
